Results reported in ChEMBL document CHEMBL5678815 (Clin Cancer Res, 2017).
Active and inactive are the calls of the source. The rule behind the calls is not given here.

How the values were obtained:
[1] = biological target: Mitogen-activated protein kinase kinase kinase 4 (Homo sapiens) (UniProt Q9Y6R4); experiment: Inhibition of human MAP3K4 assessed as remaining activity at 1 uM by ATP-competition binding assay relative to control
Method in brief: (§1)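 Single-point profiling at 1μM in an ATP-site-dependent competition binding assay across a panel of 395 human kinases, including mutant forms. The read-out is kinase binding signal in the presence of test agent, expressed as inhibition relative to the control signal. This screen assessed noncovalent binding interactions.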

[2] = biological target: Dual specificity protein kinase CLK2 (Homo sapiens) (UniProt P49760); experiment: Inhibition of human CLK2 assessed as remaining activity at 1 uM by ATP-competition binding assay relative to control
Chain of Dual specificity protein kinase CLK2 (Homo sapiens) (P49760 whole entry, looked up): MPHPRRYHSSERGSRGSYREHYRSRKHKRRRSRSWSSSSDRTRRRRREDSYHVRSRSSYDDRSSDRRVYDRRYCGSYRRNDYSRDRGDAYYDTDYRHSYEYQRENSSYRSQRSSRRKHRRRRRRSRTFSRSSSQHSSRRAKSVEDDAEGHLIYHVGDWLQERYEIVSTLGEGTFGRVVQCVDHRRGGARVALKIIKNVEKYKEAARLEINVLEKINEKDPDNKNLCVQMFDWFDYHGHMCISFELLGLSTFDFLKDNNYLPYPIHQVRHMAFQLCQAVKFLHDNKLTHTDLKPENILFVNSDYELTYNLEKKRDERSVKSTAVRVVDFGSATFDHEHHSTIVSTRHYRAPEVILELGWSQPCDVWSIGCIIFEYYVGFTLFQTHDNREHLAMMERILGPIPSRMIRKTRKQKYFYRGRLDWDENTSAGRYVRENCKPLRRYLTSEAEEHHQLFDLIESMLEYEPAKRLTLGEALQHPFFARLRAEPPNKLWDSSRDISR
Method in brief: (§2)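 KINOMEscan ATP-site-dependent competition binding panel of 395 human kinases, with compound tested at 1 μM. Binding is reported as remaining signal relative to control.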

[3] = biological target: Serine/threonine-protein kinase MAK (Homo sapiens) (UniProt P20794); experiment: Inhibition of human MAK assessed as remaining activity at 1 uM by ATP-competition binding assay relative to control; method in brief: as §1
[4] = biological target: Ribosomal protein S6 kinase alpha-5 (Homo sapiens) (UniProt O75582); experiment: Inhibition of human RPS6KA5 assessed as remaining activity at 1 uM by ATP-competition binding assay relative to control
Method in brief: (§3)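 Single-concentration (1 μM) screen in an ATP-site-dependent competition binding assay (KINOMEscan, outsourced) covering 395 human kinases, mutants included. Non-covalent binding was read as the remaining signal relative to the control signal.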

[5] = biological target: Cyclin-dependent kinase 7 (Homo sapiens) (UniProt P50613); experiment: Inhibition of human CDK7 assessed as remaining activity at 1 uM by ATP-competition binding assay relative to control; method in brief: as §2
Chain of Cyclin-dependent kinase 7 (Homo sapiens) (P50613 whole entry): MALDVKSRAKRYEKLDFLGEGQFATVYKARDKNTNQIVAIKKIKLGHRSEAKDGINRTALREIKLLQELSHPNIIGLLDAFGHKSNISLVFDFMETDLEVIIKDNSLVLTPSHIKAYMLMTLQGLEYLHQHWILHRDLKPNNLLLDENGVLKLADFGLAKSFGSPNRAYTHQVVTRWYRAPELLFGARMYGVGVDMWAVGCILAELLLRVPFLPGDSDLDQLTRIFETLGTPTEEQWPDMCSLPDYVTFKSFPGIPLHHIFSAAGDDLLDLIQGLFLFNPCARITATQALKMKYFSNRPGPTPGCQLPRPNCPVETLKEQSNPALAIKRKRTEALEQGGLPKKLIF

[6] = system: Mast/stem cell growth factor receptor Kit (Homo sapiens), P10721 [D816V]; experiment: Inhibition of human KIT D816V mutant assessed as remaining activity at 1 uM by ATP-competition binding assay relative to control; method in brief: as §1
[7] = biological target: Protein-tyrosine kinase 6 (Homo sapiens) (UniProt Q13882); experiment: Inhibition of human BRK assessed as remaining activity at 1 uM by ATP-competition binding assay relative to control; method in brief: as §2
[8] = biological target: AP2-associated protein kinase 1 (Homo sapiens) (UniProt Q2M2I8); experiment: Inhibition of human AAK1 assessed as remaining activity at 1 uM by ATP-competition binding assay relative to control; method in brief: as §2
[9] = biological target: Cyclin-dependent kinase 16 (Homo sapiens) (UniProt Q00536); experiment: Inhibition of human PCTK1 assessed as remaining activity at 1 uM by ATP-competition binding assay relative to control; method in brief: as §1
[10] = biological target: Tyrosine-protein kinase TXK (Homo sapiens) (UniProt P42681); experiment: Inhibition of human TXK assessed as remaining activity at 1 uM by ATP-competition binding assay relative to control; method in brief: as §3
[11] = biological target: Homeodomain-interacting protein kinase 4 (Homo sapiens) (UniProt Q8NE63); experiment: Inhibition of human HIPK4 assessed as remaining activity at 1 uM by ATP-competition binding assay relative to control; method in brief: as §1
[12] = biological target: Calcium/calmodulin-dependent protein kinase type II subunit gamma (Homo sapiens) (UniProt Q13555); experiment: Inhibition of human CAMK2G assessed as remaining activity at 1 uM by ATP-competition binding assay relative to control; method in brief: as §2
[13] = biological target: Calcium/calmodulin-dependent protein kinase type II subunit alpha (Homo sapiens) (UniProt Q9UQM7); experiment: Inhibition of human CAMK2A assessed as remaining activity at 1 uM by ATP-competition binding assay relative to control; method in brief: as §2
[14] = biological target: Tyrosine-protein kinase Yes (Homo sapiens) (UniProt P07947); experiment: Inhibition of human YES assessed as remaining activity at 1 uM by ATP-competition binding assay relative to control; method in brief: as §3
[15] = biological target: Calcium/calmodulin-dependent protein kinase type 1 (Homo sapiens) (UniProt Q14012); experiment: Inhibition of human CAMK1 assessed as remaining activity at 1 uM by ATP-competition binding assay relative to control; method in brief: as §2
Chain of Calcium/calmodulin-dependent protein kinase type 1 (Homo sapiens) (Q14012 whole entry, looked up): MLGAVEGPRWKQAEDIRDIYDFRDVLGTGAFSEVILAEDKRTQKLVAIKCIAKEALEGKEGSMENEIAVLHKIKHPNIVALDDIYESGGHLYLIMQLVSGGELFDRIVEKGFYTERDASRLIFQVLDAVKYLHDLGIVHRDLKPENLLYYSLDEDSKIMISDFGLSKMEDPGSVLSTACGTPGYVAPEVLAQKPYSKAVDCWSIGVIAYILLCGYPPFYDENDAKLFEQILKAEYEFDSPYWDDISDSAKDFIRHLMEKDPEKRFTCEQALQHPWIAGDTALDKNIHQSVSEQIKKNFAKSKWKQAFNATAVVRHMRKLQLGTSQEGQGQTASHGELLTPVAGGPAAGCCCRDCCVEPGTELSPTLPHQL

[16] = biological target: Ephrin type-A receptor 7 (Homo sapiens) (UniProt Q15375); experiment: Inhibition of human EPHA7 assessed as remaining activity at 1 uM by ATP-competition binding assay relative to control; method in brief: as §2
Chain of Ephrin type-A receptor 7 (Homo sapiens) (Q15375 28-998 limits assumed): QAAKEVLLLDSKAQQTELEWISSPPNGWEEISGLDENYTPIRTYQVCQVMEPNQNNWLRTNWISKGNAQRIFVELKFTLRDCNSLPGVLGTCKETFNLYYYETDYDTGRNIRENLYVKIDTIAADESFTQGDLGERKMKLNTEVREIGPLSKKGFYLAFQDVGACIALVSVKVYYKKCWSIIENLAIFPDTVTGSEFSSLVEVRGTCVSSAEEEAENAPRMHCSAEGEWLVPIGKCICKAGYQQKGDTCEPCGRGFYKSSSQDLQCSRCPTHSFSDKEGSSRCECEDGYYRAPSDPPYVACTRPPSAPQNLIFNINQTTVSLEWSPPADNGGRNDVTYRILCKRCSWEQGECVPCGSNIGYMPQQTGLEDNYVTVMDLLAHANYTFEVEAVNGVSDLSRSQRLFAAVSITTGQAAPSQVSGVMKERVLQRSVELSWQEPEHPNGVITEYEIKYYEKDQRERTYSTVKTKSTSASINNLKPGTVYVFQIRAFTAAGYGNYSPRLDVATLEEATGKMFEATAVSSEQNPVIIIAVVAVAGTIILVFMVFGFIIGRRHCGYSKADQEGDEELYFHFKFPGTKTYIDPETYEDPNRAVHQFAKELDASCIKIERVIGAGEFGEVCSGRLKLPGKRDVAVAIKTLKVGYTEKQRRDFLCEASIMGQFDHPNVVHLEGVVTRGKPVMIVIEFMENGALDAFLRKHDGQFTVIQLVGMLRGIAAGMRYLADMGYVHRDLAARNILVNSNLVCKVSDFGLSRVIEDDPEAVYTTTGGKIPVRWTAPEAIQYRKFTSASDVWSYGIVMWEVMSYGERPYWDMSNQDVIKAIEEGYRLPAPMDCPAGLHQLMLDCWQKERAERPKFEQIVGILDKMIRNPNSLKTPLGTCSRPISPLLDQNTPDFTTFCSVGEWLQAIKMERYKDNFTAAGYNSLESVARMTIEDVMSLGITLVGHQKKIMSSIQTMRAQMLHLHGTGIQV

Splenocyte = experiment: In vivo inhibition of BCR signaling in female […] mouse assessed as […] CD69 expression at 1 to 3 mg/kg, po administered and measured after stimulation with anti-IgM for 18 h by flow cytometry analysis; type: functional, organism-based; details: dose 1-3 mg/kg
Method in brief: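 Female C57BL/6 mice (5 per group per dose) were gavaged orally at 0.1–30 mg/kg. At 3 h, splenocytes were stimulated with anti-mouse IgM 10 μg/mL for 18 h at 37°C, 5% CO2. After Fc block, cells were stained for CD19 and CD69 with 7-AAD viability dye; >5,000 gated CD19+ cells acquired by flow cytometry.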

[17] = biological target: Receptor tyrosine-protein kinase erbB-4 (Homo sapiens) (UniProt Q15303); experiment: Inhibition of human ERBB4 assessed as remaining activity at 1 uM by ATP-competition binding assay relative to control; method in brief: as §1
Chain of Receptor tyrosine-protein kinase erbB-4 (Homo sapiens) (Q15303 whole entry): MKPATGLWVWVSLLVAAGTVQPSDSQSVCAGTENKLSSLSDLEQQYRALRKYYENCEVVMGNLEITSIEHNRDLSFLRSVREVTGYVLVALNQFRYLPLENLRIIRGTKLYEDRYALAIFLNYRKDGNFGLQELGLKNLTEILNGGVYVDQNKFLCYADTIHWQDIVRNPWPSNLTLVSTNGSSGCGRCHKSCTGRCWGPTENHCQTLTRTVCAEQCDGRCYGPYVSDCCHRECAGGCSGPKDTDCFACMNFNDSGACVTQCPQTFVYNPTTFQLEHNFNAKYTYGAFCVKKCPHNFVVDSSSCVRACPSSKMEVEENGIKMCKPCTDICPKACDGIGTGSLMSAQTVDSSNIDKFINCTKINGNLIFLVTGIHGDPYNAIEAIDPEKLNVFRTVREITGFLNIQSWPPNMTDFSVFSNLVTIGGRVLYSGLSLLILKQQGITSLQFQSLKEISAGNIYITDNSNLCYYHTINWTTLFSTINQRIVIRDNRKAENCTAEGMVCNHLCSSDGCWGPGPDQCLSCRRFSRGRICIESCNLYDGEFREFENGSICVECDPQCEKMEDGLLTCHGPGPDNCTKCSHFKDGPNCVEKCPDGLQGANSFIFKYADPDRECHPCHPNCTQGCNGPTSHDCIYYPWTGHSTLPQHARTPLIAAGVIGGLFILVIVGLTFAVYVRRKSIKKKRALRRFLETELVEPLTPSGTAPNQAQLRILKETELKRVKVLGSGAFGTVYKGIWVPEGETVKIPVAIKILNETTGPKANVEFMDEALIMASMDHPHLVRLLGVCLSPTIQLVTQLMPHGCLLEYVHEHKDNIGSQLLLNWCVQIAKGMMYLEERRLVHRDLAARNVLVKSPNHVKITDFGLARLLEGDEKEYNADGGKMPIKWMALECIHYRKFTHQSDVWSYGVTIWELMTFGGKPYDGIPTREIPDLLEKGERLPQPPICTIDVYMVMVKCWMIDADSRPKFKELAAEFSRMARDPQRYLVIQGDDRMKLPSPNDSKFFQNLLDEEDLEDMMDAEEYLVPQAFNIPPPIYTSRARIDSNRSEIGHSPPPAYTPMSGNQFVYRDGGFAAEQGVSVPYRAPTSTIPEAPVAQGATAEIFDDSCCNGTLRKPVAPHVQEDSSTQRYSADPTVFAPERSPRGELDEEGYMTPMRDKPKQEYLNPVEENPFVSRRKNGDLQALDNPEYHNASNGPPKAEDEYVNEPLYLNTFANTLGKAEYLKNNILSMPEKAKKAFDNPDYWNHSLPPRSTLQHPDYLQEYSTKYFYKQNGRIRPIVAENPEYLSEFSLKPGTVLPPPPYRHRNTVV

[18] = In vivo inhibition of BCR signaling in female […] mouse assessed as B-cell function at 25 mg/kg, po administered for 24 hrs and measured after stimulation with anti-IgM for 18 h by flow cytometry analysis relative to control; type: functional, Splenocyte; set-up: scale not given: the % may be the effect or the level left
Method in brief: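 Female C57BL/6 mice (5/group) received vehicle or 25 mg/kg drug by oral gavage at time zero, with spleens taken at time points from 3 to 24 h. Splenocytes were stimulated ex vivo with goat anti-mouse IgM at 10μg/mL for 18 h at 37°C in 5% CO2, then Fc-blocked and stained for CD19 plus CD69, CD86 or phospho-S6(S235/236), with 7-AAD to exclude dead cells. Read-out was flow cytometry on >5,000 gated CD19+ cells, compared with vehicle.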

[19] = biological target: Calcium/calmodulin-dependent protein kinase type IV (Homo sapiens) (UniProt Q16566); experiment: Inhibition of human CAMK4 assessed as remaining activity at 1 uM by ATP-competition binding assay relative to control; method in brief: as §2
[20] = biological target: Serine/threonine-protein kinase Chk2 (Homo sapiens) (UniProt O96017); experiment: Inhibition of human CHEK2 assessed as remaining activity at 1 uM by ATP-competition binding assay relative to control; method in brief: as §2
[21] = biological target: cGMP-dependent protein kinase 2 (Homo sapiens) (UniProt Q13237); experiment: Inhibition of human PRKG2 assessed as remaining activity at 1 uM by ATP-competition binding assay relative to control; method in brief: as §3
[22] = system: eIF-2-alpha kinase GCN2 (Homo sapiens), Q9P2K8 [S808G]; experiment: Inhibition of human GCN2 S808G mutant kinase domain 2 assessed as remaining activity at 1 uM by ATP-competition binding assay relative to control; method in brief: as §1
[23] = biological target: Non-receptor tyrosine-protein kinase TNK1 (Homo sapiens) (UniProt Q13470); experiment: Inhibition of human TNK1 assessed as remaining activity at 1 uM by ATP-competition binding assay relative to control; method in brief: as §3

Chain of Mitogen-activated protein kinase kinase kinase 4 (Homo sapiens) (Q9Y6R4 whole entry): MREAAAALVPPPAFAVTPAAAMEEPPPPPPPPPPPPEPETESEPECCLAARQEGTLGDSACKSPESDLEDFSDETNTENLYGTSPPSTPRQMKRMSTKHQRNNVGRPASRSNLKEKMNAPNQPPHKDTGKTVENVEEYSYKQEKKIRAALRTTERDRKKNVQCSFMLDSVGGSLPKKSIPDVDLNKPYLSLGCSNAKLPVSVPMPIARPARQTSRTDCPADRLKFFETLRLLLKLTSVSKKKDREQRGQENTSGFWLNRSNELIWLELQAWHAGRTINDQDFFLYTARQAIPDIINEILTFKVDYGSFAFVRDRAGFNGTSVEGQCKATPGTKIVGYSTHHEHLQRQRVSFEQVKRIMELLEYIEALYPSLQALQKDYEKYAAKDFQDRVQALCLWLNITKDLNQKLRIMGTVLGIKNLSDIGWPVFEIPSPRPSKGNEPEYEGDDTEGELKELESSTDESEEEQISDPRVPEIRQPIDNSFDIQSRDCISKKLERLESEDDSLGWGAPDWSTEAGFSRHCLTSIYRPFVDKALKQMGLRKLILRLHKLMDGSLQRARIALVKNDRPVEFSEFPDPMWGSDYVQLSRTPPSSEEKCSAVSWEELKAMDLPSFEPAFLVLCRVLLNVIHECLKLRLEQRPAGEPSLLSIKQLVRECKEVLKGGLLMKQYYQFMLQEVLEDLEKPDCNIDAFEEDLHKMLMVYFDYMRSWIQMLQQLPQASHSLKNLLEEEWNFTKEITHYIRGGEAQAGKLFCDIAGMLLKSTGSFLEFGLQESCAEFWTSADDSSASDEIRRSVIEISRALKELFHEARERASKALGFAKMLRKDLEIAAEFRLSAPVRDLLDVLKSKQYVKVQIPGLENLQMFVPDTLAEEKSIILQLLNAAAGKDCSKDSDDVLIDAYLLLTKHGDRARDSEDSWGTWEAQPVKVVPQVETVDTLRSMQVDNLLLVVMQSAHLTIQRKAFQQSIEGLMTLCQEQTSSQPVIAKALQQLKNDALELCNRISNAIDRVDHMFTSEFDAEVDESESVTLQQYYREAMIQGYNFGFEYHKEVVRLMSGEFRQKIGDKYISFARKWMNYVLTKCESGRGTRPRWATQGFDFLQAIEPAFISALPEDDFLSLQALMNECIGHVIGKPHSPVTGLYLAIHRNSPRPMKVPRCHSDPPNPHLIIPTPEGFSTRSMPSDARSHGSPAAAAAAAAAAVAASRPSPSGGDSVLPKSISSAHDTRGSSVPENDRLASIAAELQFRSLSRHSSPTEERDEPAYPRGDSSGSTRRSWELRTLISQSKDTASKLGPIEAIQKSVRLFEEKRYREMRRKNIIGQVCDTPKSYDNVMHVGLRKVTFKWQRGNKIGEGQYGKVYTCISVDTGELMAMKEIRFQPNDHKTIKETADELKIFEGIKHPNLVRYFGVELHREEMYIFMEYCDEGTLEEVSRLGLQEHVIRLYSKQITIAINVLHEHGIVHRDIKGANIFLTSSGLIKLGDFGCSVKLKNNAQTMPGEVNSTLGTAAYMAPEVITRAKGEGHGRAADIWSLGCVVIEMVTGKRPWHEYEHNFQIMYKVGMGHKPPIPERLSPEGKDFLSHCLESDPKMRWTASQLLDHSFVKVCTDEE

CC#CC(=O)N1CCC[C@H]1c1nc(-c2ccc(C(=O)Nc3ccccn3)cc2)c2c(N)nccn12 [ACALABRUTINIB]
Activity [1]: 86% | Activity [2]: 94% | Activity [3]: 90% | Activity [4]: 84% | Activity [5]: 74% | Activity [6]: 83% | Activity [7]: 79% | Activity [8]: 86% | Activity [9]: 100% | Activity [10]: 24% | Activity [11]: 88% | Activity [12]: 84% | Activity [13]: 90% | Activity [14]: 83% | Activity [15]: 87% | Activity [16]: 94% | Activity (Splenocyte): Active | Activity [17]: 4.3% | Activity [18]: ~70% | Activity [19]: 91% | Activity [20]: 94% | Activity [21]: 95% | Activity [22]: 90% | Activity [23]: 90%
